An excerpt weighted towards active compounds, which were near 2.2% of everything screened.
Myeloid diff 2 – myeloid differentiation induction; ER-HoxA9 myeloid progenitors, lysozyme-GFP differentiation, flow cytometry; calls only at 10 µM; 360,000 tested, 1% active; AID 624256;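 active means normalized GFP-positive differentiation at or above the plate's own cutoff, the solvent-only control mean plus 3 SD; inconclusive means no clear call, values can overlap the other calls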;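 further: cells exposed to compound for four days before flow analysis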
CSN inh – CSN deneddylation inhibition; Purified CSN, SCF-Nedd8-OG deneddylation, fluorescence polarization; Q92905; inhibition, % at 12.5 µM; 360,000 tested, 0.38% active;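 active means pattern-corrected inhibition above about 35%, with an unprinted fluorescence ratio check between 0.5 and 1.5, limit read from the data, passing the limit was not always enough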;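 further: 0% = enzyme with substrate and 100% = substrate without enzyme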
Target sequence (Q92905 whole entry, looked up, one chain of several): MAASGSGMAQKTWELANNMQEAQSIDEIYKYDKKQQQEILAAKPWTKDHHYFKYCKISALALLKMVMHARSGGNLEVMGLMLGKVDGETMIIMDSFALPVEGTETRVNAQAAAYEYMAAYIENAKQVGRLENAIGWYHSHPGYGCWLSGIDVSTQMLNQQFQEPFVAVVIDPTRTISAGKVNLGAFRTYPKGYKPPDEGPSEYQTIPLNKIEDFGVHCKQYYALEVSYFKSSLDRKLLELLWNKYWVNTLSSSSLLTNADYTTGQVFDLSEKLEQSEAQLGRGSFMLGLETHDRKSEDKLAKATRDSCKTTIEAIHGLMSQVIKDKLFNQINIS
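Assay system: purified human Csn5 enzyme expressed in HEK293T cells; measure: % inhibition; also added: SCFSkp2-Nedd8OG substrate at 10 nM final; technique: fluorescence polarization; times: reaction 90 min, room temperature; medium: Tris buffer pH 7.5, NaCl, DTT, Tween-20, trehalose, ovalbumin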
HNF4A DNA FP – change in binding of human HNF4 alpha to DNA. HNF4a-FITC DNA binding, fluorescence polarization, 1 h. P41235. AID 1224865. 360,000 tested, 0.3% active. activity change, % at 10 µM; in the data active means activity change above about 30%, passing the limit was not always enough
Granule exo inh – blocks lytic granule exocytosis; TALL-104 LAMP-1 surface exposure, flow cytometry; cells stimulated with thapsigargin and PMA; inhibition, % at 10 µM; 360,000 tested, 0.66% active; AID 651702;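 active means inhibition above about 55%, limit read from the data; inconclusive means no clear call, values can overlap the other calls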
An asterisk follows results filed as active; i = inactive; ? = inconclusive; . = no result shown; + = active, no number.

SMILES	Myeloid diff 2	CSN inh	HNF4A DNA FP	Granule exo inh
CCn1nc(C)c(/C=N/NC(=O)Cn2nnc(N)n2)c1C	+	-0.4	-4.5	4.8
O=[N+]([O-])c1ccc(S(=O)(=O)c2cccc(C(F)(F)F)c2)nc1	?	-4.0	1.5	59.7*
CN(CC(O)COc1ccc(OCC(O)CN(C)C2CCCCC2)cc1)C1CCCCC1 (centres undefined)	i	-2.0	2.0	-2.1
Cc1cc(=O)[nH]c(Nc2ccccc2C)n1	i	7.0	-1.2	-6.3
Cc1cccc(CSc2nc3nc(C)cc(C)n3n2)c1	+	-0.9	1.8	2.3
O=S1(=O)N=C(N(CCO)/N=C/c2ccc(Cl)cc2)c2ccccc21	i	-0.7	-1.8	-4.6
Cc1ccc(SC[C@H](CC(C)C)N2CCN(CCc3ccccc3)CCC2=O)cc1	i	-0.1	0.5	-1.5
Cc1nc2c(-c3ccccc3)c(C)nn2c(C)c1CCC(=O)NCc1ccco1	i	1.0	2.3	4.7
Cc1ccc(S(=O)(=O)n2nc(OC(=O)c3c(F)cccc3Cl)cc2N)cc1	i	3.2	-0.9	78.0*
CCCNC(=O)CN1CCN(c2cc3ccccc3c(Cl)n2)CC1	i	100.3*	-4.9	-3.5
O=C(O)c1ccccc1C(=O)c1ccc(Cl)cc1	i	-2.0	-3.2	-1.4
COc1ccc(CCNC(=O)C(=O)NCCC2CCCCN2S(=O)(=O)c2ccccc2)cc1 (centres undefined)	i	2.4	2.2	-2.0
CCn1c(CC(=O)Nc2ccccc2C)nnc1SCC(=O)NC1CCCC1	i	-0.5	1.2	-3.5
CN(C(=O)c1ccc(NC(=O)Cc2ccc(NC(=O)C3CCCN(C(=O)C4CCCC4)C3)cc2)cc1)C1CC1 (centres undefined)	+	3.8	4.2	-4.9
Cc1cc(C(=O)NNC(=O)CN2C(=O)NC(C)(c3ccccc3)C2=O)c(C)o1 (centres undefined)	i	-0.5	-0.2	-5.0
Cc1ccccc1Sc1ccc(N)cn1	+	-78.1	71.6*	-1.7
CCN(CC)C(=O)c1cccc(-c2csc(C(O)c3ccco3)n2)c1 (centres undefined)	+	0.0	5.1	1.1
O=[N+]([O-])c1ccc(N=Nc2ccc(O)c3ccccc23)cc1	+	9.9	19.5	-3.3
CCOC(=O)c1c(NC(=O)Cc2ccccc2)sc2c1CCN(C)C2	i	1.5	-3.0	4.0
CCOc1ccc(-c2csc(NNC3=NCCCCC3)n2)cc1	i	-12.6	3.6	55.9*
CCN(CC)c1ccc(/C=N/N=C(c2ccccc2)c2ccccc2)c(O)c1	+	-8.8	28.8	9.5
O=C1C=CN(C2OC(CO)C(O)C2O)C(=O)C1 (centres undefined)	+	-0.6	5.3	6.6
Cc1cc(N2CCCC2)ccc1NC(=O)COc1ccccc1	+	5.9	13.9	-1.5
CCCCN(CC)CCNC(=O)c1cc2cc3ccc(Cl)cc3nc2o1	+	-4.5	2.6	41.3
Cc1ccc([C@H]2C(C(=O)O)=C[C@@H](CC3CCCC3)N2S(=O)(=O)c2ccc(C)cc2)cc1	i	1.8	4.2	-2.7
SMILES	Myeloid diff 2	CSN inh	HNF4A DNA FP	Granule exo inh
COc1ccc2nc(C)cc(NCc3ccc(F)cc3)c2c1	+	103.6	146.9	35.0
COc1cc(OC)c(C(=O)C=Cc2ccc(OC)c(OC)c2)c(OC)c1	i	5.4	-3.1	72.7*
Nc1ccc2c(c1)C(=O)c1ccccc1-2	i	11.4	-1.7	-2.1
Cc1ccccc1NC(=S)N1CCN(Cc2ccc3c(c2)OCO3)CC1	i	-5.1	-0.9	-1.8
CCc1ccccc1OCC(=O)Nc1ccc(N2CCCC2)cc1C	+	20.1	51.6*	4.1
CCN1CCN(c2ccc(S(=O)(=O)N3CCCCC3)cc2NC(=O)c2ccccc2)CC1	i	-7.4	1.3	0.3
CC(O)(c1ccccc1)C(C(c1ccccc1)N1CCOCC1)N1CCOCC1 (centres undefined)	i	3.0	-2.0	0.1
CCOC(=O)c1cc2c(=O)n3ccccc3nc2n(Cc2ccc(Cl)cc2)c1=N	i	42.2*	17.5	1.1
COc1ccc(CC(=O)OC(C)C(=O)c2ccc(C)cc2)cc1 (centres undefined)	i	-2.5	-2.6	-4.6
Oc1c(C=C2N=c3ccccc3=N2)sc(=S)n1-c1ccc2ccccc2c1	i	-5.5	3.8	59.0*
CCCC(=O)Nc1ccc(Sc2ccc([N+](=O)[O-])cc2)cc1	i	5.0	0.3	-4.0
O=C1/C(=C\c2ccccc2)CCC/C1=C/c1ccccc1	i	6.4	-2.4	-9.8
CN1CCCC1CCNc1ccc2sc3ccccc3c(=O)c2c1 (centres undefined)	+	5.4	-2.2	0.4
C=C[C@@H]1c2cc(C)ccc2N(S(=O)(=O)c2ccc(C)cc2)[C@H](c2ccc(OC(C)=O)cc2)C1(C#N)C#N	+	4.7	3.0	54.9
CC1CCN(C(=O)COC(=O)c2cccs2)CC1	i	-2.6	1.2	39.5
COc1ccc(NC(=O)c2cccc(S(=O)(=O)N3CCN(c4ccccc4)CC3)c2)c(OC)c1	i	1.0	5.7	4.5
CCOc1ccccc1NC(=O)COC(=O)CN1C(=O)NC(C)(C)C1=O	i	-2.3	-1.1	-1.3
CC1=CCC(C(=O)O)C(C(=O)Nc2nc3ccc(S(C)(=O)=O)cc3s2)C1 (centres undefined)	+	-1.1	2.2	0.8
COc1ccc(CCNc2ccc(C(CC(N)=O)NC(=O)c3ccccc3)cc2[N+](=O)[O-])cc1 (centres undefined)	+	110.6	11.8	-1.4
CCN1CCN(Cc2c(O)ccc3c2O/C(=C\C=C\c2ccccc2OC)C3=O)CC1	i	29.2	46.9*	13.1
CN(C)CCCN(C(=O)c1cccs1)c1nc(-c2ccccc2)cs1	+	1.8	-1.3	0.1
Cc1ccc(OC2=NS(=O)(=O)c3ccccc32)cc1	+	-1.5	-3.7	0.7
COC(=O)Nc1ccc(S(=O)(=O)N2CCC(C(=O)NC3CCCCC3)CC2)cc1	+	-1.0	-1.9	-1.8
Cn1nc(N2CCN(S(=O)(=O)c3ccccc3)CC2)c(=O)n(C)c1=O	i	-5.9	5.1	-2.5
O=C(O)CCCCCN1C(=O)/C(=C/c2ccncc2)SC1=S	i	2.5	2.1	-2.4
Cc1ccc(C(=O)c2no[n+]([O-])c2C(=O)c2ccc(C)cc2)cc1	i	-0.7	3.6	67.6*
Nc1ccc(-c2c3ccc(=O)cc-3oc3cc(O)ccc23)cc1C(=O)O	+	-73.1	-99.2	-10.6
CC(=O)Nc1cccc(-c2ccnc3c2CC(C(=O)Nc2cccc(NS(C)(=O)=O)c2)O3)c1 (centres undefined)	i	-0.9	0.8	-1.3
CCCOc1ccc(OC(=O)Cc2ccc(OC)c(S(=O)(=O)N3CCOCC3)c2)cc1	+	-5.6	0.7	-3.8
COc1ccc(NS(=O)(=O)c2cc(NC(=O)C3CC3)ccc2N2CCCCC2)cc1	+	1.9	0.1	43.7
